The values below come from ChEMBL document CHEMBL3868627, “Radical scavenging and antibacterial activity of caffemides against gram positive, gram negative and clinical drug resistance bacteria” (Bioorg Med Chem Lett, 2016).

Common to all, as to format: functional
Test [1] has as its system Pseudomonas aeruginosa. Nature of the test: Bactericidal activity against Pseudomonas aeruginosa PAO1 ATCC 15692 at 10 to 50 ug/ml measured after 1 hrs by serial dilution method relative to control.
Test [2] concerns Pseudomonas aeruginosa. Description: Bactericidal activity against Pseudomonas aeruginosa PAO1 ATCC 15692 at 50 to 100 ug/ml measured after 3 hrs by serial dilution method relative to control.
Test [3] deals with Staphylococcus aureus. Description: Bactericidal activity against Staphylococcus aureus ATCC 25923 at 1 to 10 ug/ml measured after 6 hrs by serial dilution method relative to control.
In test [4] the test system is Staphylococcus aureus. Nature of the test: Bactericidal activity against Staphylococcus aureus ATCC 25923 at 200 ug/ml measured after 6 hrs by serial dilution method relative to control.
The subject of test [5] is Pseudomonas aeruginosa. Description: Antibacterial activity against Pseudomonas aeruginosa PAO1 ATCC 15692 assessed as colony forming units at 10 ug/ml measured after 1 hr by serial dilution method (reference value: 85.33 +/- 4.04 10^8CFU).
Test [6] deals with Pseudomonas aeruginosa. Description: Antibacterial activity against Pseudomonas aeruginosa PAO1 ATCC 15692 assessed as colony forming units at 1 ug/ml measured after 3 hr by serial dilution method (reference value: 141.66 +/- 7.5 10^8CFU).
For test [7], the system named is Pseudomonas aeruginosa. Description: Antibacterial activity against Pseudomonas aeruginosa PAO1 ATCC 15692 assessed as colony forming units at 200 ug/ml measured after 3 hr by serial dilution method (reference value: 141.66 +/- 7.5 10^8CFU).
Test [8] has as its system Staphylococcus aureus. Nature of the test: Antibacterial activity against Staphylococcus aureus ATCC 25923 assessed as colony forming units at 1 ug/ml measured after 6 hrs by serial dilution method (reference value: 65.66 +/- 3.51 10^6CFU).
The test system of test [9] is Staphylococcus aureus. Description: Antibacterial activity against Staphylococcus aureus ATCC 25923 assessed as colony forming units at 50 ug/ml measured after 6 hrs by serial dilution method (reference value: 65.66 +/- 3.51 10^6CFU).
For test [10], the system named is Staphylococcus aureus. Nature of the test: Antibacterial activity against Staphylococcus aureus ATCC 25923 assessed as colony forming units at 50 ug/ml measured after 24 hrs by serial dilution method (reference value: 77.66 +/- 5.13 10^6CFU).
For test [11], the system named is Staphylococcus aureus. Nature of the test: Antibacterial activity against methicillin-resistant Staphylococcus aureus ATCC 43300 assessed as colony forming units at 200 ug/ml measured after 6 hrs by serial dilution method (reference value: 64.33 +/- 3.51 10^6CFU). The procedure, abridged: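 Bacteria were exposed to test compound over a range of µg/ml concentrations. Viable bacteria were counted by colony forming unit (CFU) assay at set time points (6 h and 24 h for M. smegmatis and S. aureus strains), and untreated bacteria served as the control. Percentage of population killed was calculated relative to the untreated control. Values are means ± S.D of three independent trials.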

For test [12], the system named is Pseudomonas aeruginosa. Nature of the test: Bactericidal activity against Pseudomonas aeruginosa PAO1 ATCC 15692 at 50 ug/ml measured after 1 hr by serial dilution method relative to control.
The test system of test [13] is Pseudomonas aeruginosa. Nature of the test: Bactericidal activity against Pseudomonas aeruginosa PAO1 ATCC 15692 at 50 ug/ml measured after 3 hrs by serial dilution method relative to control.
The test system of test [14] is Staphylococcus aureus. Description: Bactericidal activity against Staphylococcus aureus ATCC 25923 at 100 ug/ml measured after 6 hrs by serial dilution method relative to control.
Test [15] relates to Staphylococcus aureus. Description: Bactericidal activity against Staphylococcus aureus ATCC 25923 at 100 ug/ml measured after 24 hrs by serial dilution method relative to control.

`Cc1ccc(O)c(NC(=O)/C=C/c2ccc(O)c(O)c2)c1`: the Activity in test [1] worked out at 50%; in [2], 50%; in test [3], 60.9%; in test [4], 93.8%; in [5], 59.33 ×10⁸ CFU; in test [6], 126 ×10⁸ CFU. Besides, the Activity turned out to be 38.33 ×10⁸ CFU in test [7]; 26.33 ×10⁶ CFU in test [8]; 13.66 ×10⁶ CFU in test [9]; 8 ×10⁶ CFU in test [10]; 6.66 ×10⁶ CFU in [11].

Consider `O=C(/C=C/c1ccc(O)c(O)c1)Nc1ccccc1Nc1ccccc1`, for which the Activity is reported as 58.9% in [12]; 62.1% in [13]; 92.3% in test [14]; 84.9% in test [15]; 50.33 ×10⁸ CFU in test [5]; 115.33 ×10⁸ CFU in test [6]. The Activity amounted to 21.33 ×10⁸ CFU in test [7], 42 ×10⁶ CFU in [8], 8.66 ×10⁶ CFU in [9] and 24.66 ×10⁶ CFU in test [10].
